Screening results (PubChem)
Only some compounds are listed: those with a hit (about 3.7% of all), similar ones and a draw of the others.
hERG rescue: shields human hERG channel from block by proarrhythmic agents | Q12809 | activation (rescue from dofetilide block), less the hit threshold, % at 10 µM | 310,000 compounds, 0.51% hits | CHO-hERG, FluxOR thallium flux, dofetilide IC70 present;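 active = activation above the mean of controls blocked by dofetilide plus 5 SD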;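 note: thallium influx through hERG after potassium depolarization seen as dye fluorescence rise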
KCNQ1 block: inhibitors of human KCNQ1 potassium channel. P51787. CHO-K1 KCNQ1, FluxOR thallium flux fluorescence; stronger effect = higher value. B-score at 10 µM. 310,000 compounds, 1.3% hits. AID 2642;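 active = compounds whose thallium flux B-score, printed positive for inhibition, exceeds three library SD while starting fluorescence stays within three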;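 note: channel opened by potassium depolarization with thallium stimulus after 20 min compound exposure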
Kir21 block: blocks the mouse Kir2.1 inward-rectifier potassium channel; 310,000 compounds, 0.85% hits; B-score at 10 µM; P35561; HEK293-Kir2.1, FluxOR thallium flux fluorescence; stronger effect = lower value;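 active = fluorescence ratio B-score at or below minus 3 SD of library scores, with starting-brightness B-score within 2 SD, cut at about -4.2 in these data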;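 note: channel flux triggered by added potassium and thallium sulfate stimulus; B-score of peak minus minimum fluorescence over baseline after thallium stimulus; more negative B-score means stronger Kir2.1 block with less thallium influx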
KCNK9 inh: human KCNK9 channel inhibition. Q9NPC2. HEK293 KCNK9, FluxOR thallium flux fluorescence; stronger effect = lower value. B-score at 10 µM. 310,000 compounds, 1.2% hits. AID 488922;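 active = ratio B-score over 3 SD below the library mean, with starting fluorescence within 5 SD of its mean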;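 note: negative B-score means less thallium flux so channel inhibition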
Target sequence (Q9NPC2 whole entry, looked up): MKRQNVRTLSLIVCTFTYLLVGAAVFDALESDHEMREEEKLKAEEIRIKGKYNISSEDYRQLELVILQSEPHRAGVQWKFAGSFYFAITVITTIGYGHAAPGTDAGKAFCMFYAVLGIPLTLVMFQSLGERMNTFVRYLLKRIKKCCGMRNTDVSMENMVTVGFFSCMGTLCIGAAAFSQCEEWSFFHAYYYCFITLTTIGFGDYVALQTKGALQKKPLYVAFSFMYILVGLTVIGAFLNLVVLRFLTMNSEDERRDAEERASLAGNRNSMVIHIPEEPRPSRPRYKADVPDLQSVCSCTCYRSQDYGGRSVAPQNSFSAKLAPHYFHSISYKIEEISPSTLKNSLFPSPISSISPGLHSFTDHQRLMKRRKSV
KCNK3 inh: human KCNK3 channel inhibition, primary screen | O14649 | CHO-KCNK3 thallium flux, FluxOR fluorescence; stronger effect = lower value | B-score at 10 µM | 340,000 compounds, 0.84% hits | AID 602410;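 active = B-score under library mean minus 4 SD, starting fluorescence ratio at most library mean plus 5 SD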;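 note: more negative B-score means stronger inhibition of thallium flux through KCNK3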
KCNQ1 pot: human KCNQ1 channel potentiation or activation; CHO-K1 KCNQ1, thallium flux FluxOR fluorescence; stronger effect = higher value; B-score at 10 µM; 310,000 compounds, 0.35% hits; AID 2648;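 active = fluorescence ratio B-score, a plate-corrected score, at least three library SD, with initial intensity B-score within 5 SD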
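System: Stable KCNQ1 CHO-K1 line | Incubation: 90 min dye loading and 20 min compound exposure, both at room temperature | Measure: Ratio B score | Medium: Assay buffer for compound exposure, DMSO matched across wells | Compound dosing: Single-concentration screen | Probe or stimulus: K+/Tl+ depolarizing stimulus | Measured by: Kinetic FluxOR fluorescence, 10 s baseline plus 110 s post-stimulus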
* = called active by the depositor; i = inactive; · = no result given.

SMILES | hERG rescue | KCNQ1 block | Kir21 block | KCNK9 inh | KCNK3 inh | KCNQ1 pot
CC(=O)N1c2ccc(S(=O)(=O)N3CCC(C(=O)N4CCC(C)CC4)CC3)cc2CC1C (centres undefined) | -6 | i | -1.2 | i | i | i
CCc1cc(C(=O)Nc2cc(S(=O)(=O)N(CC)CC)ccc2N2CCOCC2)sc1C | -14 | i | 0.1 | i | i | i
COc1ccc(CCNC(=O)COC(=O)Cc2cccc3ccccc23)cc1 | -5 | i | -12* | i | i | i
Cc1nnc(SCC(=O)Nc2ncc(S(=O)(=O)c3ccc([N+](=O)[O-])cc3)s2)s1 | -5 | i | 0.39 | i | i | i
O=C(Nc1ccc(S(=O)(=O)N2CCCCC2)cc1)c1ccc(CN2CCc3ccccc3C2)cc1 | -11 | 6* | 0.67 | i | i | i
COc1ccc(-n2nc(N)c(C(N)=O)n2)cc1 | -6 | i | 0.77 | i | i | i
Cc1nn(CCC(=O)O)c2nc(-c3cccnc3)cc(C(F)(F)F)c12 | -1 | i | -0.91 | i | i | i
CCOc1cc(CNCc2ccncc2)cc(Br)c1OCc1ccccc1F | -19 | i | -8* | i | i | i
Cc1nn(C)c(C(=O)N/N=C/c2ccc(-c3ccccc3)cc2)c1Cl | -13 | i | -2.2 | i | i | i
CC(=O)NC1=NN(C(C)=O)C(C)(CCS(=O)(=O)c2ccc(Br)cc2)S1 (centres undefined) | -8 | i | 0.24 | i | i | i
CCOP(=O)(OCC)C(NC(=O)c1cccs1)c1ccccc1 (centres undefined) | -6 | i | -0.51 | i | i | i
CC1Cc2cc(S(=O)(=O)N3CCN(c4ccccc4F)CC3)ccc2N1C(=O)C1CC1 (centres undefined) | -7 | i | 0.84 | i | i | i
O=C(c1ccoc1)N1CCC2(CC1)Oc1ccc(Cl)cc1C(=O)C21CC(c2ccc(Cl)cc2)=NO1 (centres undefined) | -12 | 6* | -0.73 | i | i | i
Cc1ccc(S(=O)(=O)N2CCC(C(=O)OCc3c(C)noc3C)CC2)cc1C | -3 | i | -2.1 | i | i | i
COc1ccccc1C(CCN(Cc1ccccc1)C(C)=O)c1ccco1 (centres undefined) | -12 | i | -5.3* | i | i | i
Cc1ccc2nc(CCc3nc4ccc(C)cc4[nH]3)[nH]c2c1 | -8 | i | -4.4* | i | i | i
CC(=O)c1ccc(OCCCC(=O)Nc2ccc(C)c(S(=O)(=O)N3CCCCC3)c2)cc1 | · | · | · | · | i | ·
COc1cccc(-c2csc(N3CCN(C(=S)NCC(C)C)CC3)n2)c1 | -6 | i | 0.14 | i | i | i
CC(NCc1ccc(-c2ccccc2)cc1)C(O)c1ccccc1 (centres undefined) | -17 | i | -14* | i | i | i
COc1ccc(Cl)cc1C(=O)NCCN(C)C | 6.8* | i | 0 | i | i | i
COc1ccccc1C(CCNCc1ccccc1)c1ccc(OC(C)C)cc1 (centres undefined) | -20 | i | -6.3* | i | i | i
COc1ccc(CN(C)C(=O)c2[nH]c(C)c(C(C)=O)c2C)cc1F | -2 | i | 0.1 | i | i | i
CCCCn1c(N)c(N(CCOC)C(=O)CN2C(=O)C3CCCCC3C2=O)c(=O)[nH]c1=O (centres undefined) | · | · | · | · | i | ·
Cc1c(NC(=O)C(C)OC(=O)c2cc(-c3cccc4ccccc34)nc3ccccc23)c(=O)n(-c2ccccc2)n1C (centres undefined) | -18 | 6* | -2.8 | i | i | i
CCOc1ccccc1NC(=O)CSc1nccn1-c1ccccc1 | -15 | i | -7* | i | i | i
SMILES | hERG rescue | KCNQ1 block | Kir21 block | KCNK9 inh | KCNK3 inh | KCNQ1 pot
C1=CC2=NC34CCCCC3CC3=C(CCCC3)N4C2=CC1=NC1CCCCC1 (centres undefined) | -17 | 7* | 0.06 | i | i | i
COc1ccccc1-c1cc(C(=O)N2CCc3ccccc3C2)c2ccccc2n1 | -18 | i | 0.01 | i | · | i
COc1ccccc1C(=O)Nc1onc(C)c1C#N | 6.2* | i | -0.56 | i | i | i
COc1cc(CCC(=O)OCC(=O)Nc2cc(S(=O)(=O)N3CCOCC3)ccc2Cl)cc(OC)c1OC | · | · | · | · | i | ·
COc1cccc(CN(CC(=O)NC2CCCC2)C(=O)Cn2nnc(-c3cccs3)n2)c1 | 32* | i | -0.8 | i | i | i
Cc1nc(N2CCCCC2C)c2c(C)c(C(=O)Nc3cccc(C(F)(F)F)c3)sc2n1 (centres undefined) | -10 | 7* | 0.24 | i | i | i
COc1ccc(N2CCN(CC(O)COCCOc3ccc(Br)cc3)CC2)cc1 (centres undefined) | -12 | i | -4.3* | i | i | i
Cc1nc2ccccc2n1CC(=O)OCC(=O)NC1CC1 | -5 | i | -1.6 | i | i | i
Cc1ccc(-c2noc(CCC(=O)NCCN3CCc4ccccc4C3)n2)cc1 | -1 | i | -8.8* | i | i | i
Cc1ccc(C)c(NC(=S)NNC(=O)c2cc3c(s2)CCC(C)C3)c1 (centres undefined) | 9.3* | i | -1.6 | i | i | i
COc1ccc(/C=N/NC(=O)c2ccc[nH]2)cc1 | -6 | i | 0.31 | i | i | i
Cc1ccc(Sc2ncccc2COC(=O)Nc2c(C)cccc2C)cc1 | -6 | i | -4.6* | i | i | i
O=C(CSc1ccc([N+](=O)[O-])cc1)c1ccccc1 | · | · | · | · | i | ·
CCCC1=Nc2cc(C(=O)N3CCN(c4ccccn4)CC3)ccc2Sc2ccc(C)cc21 | -19 | 7* | -0.32 | i | i | i
Cc1nn2c(NCc3ccccn3)c3c(nc2c1-c1ccccc1)CCC3 | -19 | i | -0.09 | i | i | i
COc1cc(CNCCO)cc(Cl)c1OCc1ccccc1Cl | -16 | i | -7* | i | i | i
O=C(Nc1ccon1)c1cc2ccccc2oc1=O | -14 | i | -0.01 | i | i | i
N=C1/C(=C\c2coc3ccccc3c2=O)C(=O)N=C2SC(c3ccncc3)=NN12 | -50 | 16* | -12 | i | i | i
O=C(NCC(=O)N(c1ccc(F)cc1)C(C(=O)NC1CCCCC1)c1ccncc1)c1ccco1 (centres undefined) | -4 | i | 0.1 | i | i | i
Cc1cc(-c2ccc(C)c(S(=O)(=O)N3CCN(c4ccccn4)CC3)c2)on1 | -7 | i | 0.36 | i | i | i
Nc1nc(-c2c(Cl)cccc2Cl)no1 | 5.7* | i | 3.2 | i | i | i
CC1(C)CC(NS(=O)(=O)OCC(Cl)(Cl)Cl)c2cc(C#N)ccc2O1 (centres undefined) | -4 | i | 0.69 | i | i | i
O=C1NN(c2ccccc2)C(=O)/C1=C/c1ccc(-c2ccc(C(=O)O)cc2)o1 | -2 | i | 1.4 | i | i | i
CC(N=c1ccccn1C(=O)Nc1ccc(F)cc1)c1ccco1 (centres undefined) | -5 | i | -1.3 | i | i | i
